Results taken from ChEMBL document CHEMBL2311423, “Novel carbocyclic nucleoside analogs suppress glomerular mesangial cells proliferation and matrix protein accumulation through ROS-dependent mechanism in the diabetic milieu” (Bioorg Med Chem Lett, 2013).
The source made the active and inactive calls. The calls are words filed in the database; no cut-off is given here.

What was measured:
Type in all cases: functional
[1] = Antidiabetic nephropathic activity in rat glomerular mesangial cells assessed as reduction of high-glucose induced fibronectin expression at 1 uM treated 12 to 24 hrs after serum-deprivation measured after 24 hrs by Western blot analysis relative to beta-actin expression
[2] = Antidiabetic nephropathic activity in rat glomerular mesangial cells assessed as reduction of high-glucose induced fibronectin expression at 10 uM treated 12 to 24 hrs after serum-deprivation measured after 24 hrs by Western blot analysis relative to beta-actin expression
[3] = Antidiabetic nephropathic activity in rat glomerular mesangial cells assessed as reduction of high-glucose induced NADPH-dependent ROS production by measuring NADPH oxidase activity at 1 uM treated 12 after serum-deprivation measured after 24 hrs by DHE staining
Outline: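 Rat glomerular mesangial cells serum-deprived 12 h, then given high glucose (25 mM) for 24 h with or without compound. NADPH-dependent superoxide generation (NADPH oxidase activity) measured in parallel with DHE staining. Superoxide expressed as relative light units per mg protein.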

[4] = species: Rattus norvegicus; test: Antidiabetic nephropathic activity in rat glomerular mesangial cells assessed as reduction of high-glucose induced cell proliferation at 1 to 10 uM treated 12 after serum-deprivation measured after 24 hrs by MTT assay
Outline: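 Rat glomerular mesangial cells serum-deprived 12 h, then given high glucose (25 mM) for 24 h with or without compound at different concentrations. Proliferation read by MTT assay after 24 h, compared against normal-glucose cells.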

CC(=O)OC[C@@H]1CC(n2cc(C)c(=O)n(C(=O)c3ccccc3)c2=O)C[C@H]1COC(C)=O (racemic)
Activity [1]: 59 a.u.
Activity [2]: 53 a.u.

CC(=O)OC[C@@H]1CC(n2ccc(=O)n(C(=O)c3ccccc3)c2=O)C[C@H]1COC(C)=O (racemic)
Activity [1]: 55 a.u.
Activity [2]: 52 a.u.

CCOC(=O)[C@H]1C[C@H](n2cc(C)c(=O)n(C(=O)c3ccccc3)c2=O)C[C@H]1C(=O)OCC
Activity [1]: 68 a.u.
Activity [2]: 66 a.u.

CC(=O)OC[C@@H]1C[C@@H](n2cc(C)c(=O)n(C(=O)c3ccccc3)c2=O)C[C@@H]1COC(C)=O
Activity [1]: 65 a.u.
Activity [2]: 40 a.u.

CC(=O)OC[C@@H]1C[C@@H](n2ccc(=O)n(C(=O)c3ccccc3)c2=O)C[C@@H]1COC(C)=O
Activity [1]: 64 a.u.
Activity [2]: 57 a.u.

CCOC(=O)[C@@H]1CC(n2cc(C)c(=O)n(C(=O)c3ccccc3)c2=O)C[C@H]1C(=O)OCC (racemic)
Activity [1]: 25 a.u.
Activity [2]: 20 a.u.
Activity [3]: Active
Activity [4]: Active

CCOC(=O)[C@@H]1CC(n2ccc(=O)n(C(=O)c3ccccc3)c2=O)C[C@H]1C(=O)OCC (racemic)
Activity [1]: 67 a.u.
Activity [2]: 60 a.u.

CCOC(=O)[C@H]1C[C@H](n2ccc(=O)n(C(=O)c3ccccc3)c2=O)C[C@H]1C(=O)OCC
Activity [1]: 26 a.u.
Activity [2]: 20 a.u.
Activity [3]: Active
Activity [4]: Active
